The record followed here is ChEMBL document CHEMBL1138754, “Synthesis of taxoids with improved cytotoxicity and solubility for use in tumor-specific delivery” (J Med Chem, 2004).

In brackets after ≈: the same amount, converted by molar mass.

Series [1] has as its system MCF7. Nature of the series: In vitro inhibitory concentration that inhibits 50% of the growth of MCF-7 human breast cell carcinoma cell line after 72 hr of drug exposure. Format: functional, cell-based. Particulars: MCF7, 72 h.
For series [2], the system named is A549. Nature of the series: In vitro inhibitory concentration that inhibits 50% of the growth of A549 non small cell lung carcinoma cell line after 72 hr of drug exposure. The series is classed as functional, cell-based. The following applies: Homo sapiens, A549, 72 h.
Series [3] relates to MCF7. In words: In vitro inhibitory concentration that inhibits 50% of the growth of MCF-7 human breast cell carcinoma cell line after 72 hr of drug exposure. (IC50 based on 2 separate determinations). Format: functional. Particulars: MCF7, 72 h.
The test system of series [4] is A549. Nature of the series: In vitro inhibitory concentration that inhibits 50% of the growth of A549 non small cell lung carcinoma cell line after 72 hr of drug exposure. (IC50 based on 2 separate determinations). Format: functional. Particulars: Homo sapiens, A549, 72 h.
Series [5] is described as follows: Solubility in 10% DMA (expressed as mean of 3 determinations). Particulars: read-out: S. The series is classed as physicochemical. The method, boiled down: (§1)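 200 μg of taxane was dissolved in 50 µL of organic solvent (DMA, DMSO or ethanol), then diluted to 500 µL (10% organic) with conjugation buffer: 0.1 M potassium phosphate, 1 mM EDTA, pH 6.5. The mixture was vortexed and centrifuged, and the taxane concentration in the supernatant was measured spectrophotometrically.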

A short description of series [6]: Solubility in 10% Ethanol (expressed as mean of 3 determinations). Format: physicochemical. Particulars: read-out: S. The method, boiled down:
as §1

Series [7] in a line: Solubility in 10% DMSO(expressed as mean of 3 determinations). Format: physicochemical. The following applies: read-out: S. The method, boiled down: as §1
Series [8] can be described thus: Solubility in 10% DMSO (expressed as mean of 3 determinations). Format: physicochemical. The following applies: read-out: S. The method, boiled down:
as §1

In a further series the test system is NCI/ADR-RES. Nature of the series: Inhibitory concentration that inhibits 50% of the growth of NCI ADR RES human […] cell carcinoma cell line after 72 h of drug exposure. Format: functional, cell-based.
The nature of series [9]: Inhibitory concentration that inhibits 50% of the growth of Namalwa Burkitts lymphoma cell carcinoma cell line after 72 hr of drug exposure. Format: functional, cell-based. The following applies: Homo sapiens.
Series [10] deals with MCF7. In words: Inhibitory concentration that inhibits 50% of the growth of MCF-7 human breast cell carcinoma cell line after 72 hr of drug exposure. (Table 3). Format: functional, cell-based. The following applies: MCF7, 72 h.
A short description of series [11]: Inhibitory concentration that inhibits 50% of the growth of Namalwa MDR Burkitts lymphoma MDR cell carcinoma cell line after 72 hr of drug exposure. The series is classed as functional, cell-based. The following applies: Homo sapiens.
The nature of series [12]: Solubility in 10% DMA(expressed as mean of 3 determinations). The series is classed as physicochemical. Particulars: read-out: S. The method, boiled down:
as §1

For another series, the system named is Breast carcinoma cell. In words: Inhibitory concentration that inhibits 50% of the growth of LCC6/P9 human breast cell carcinoma cell line after 72 hr of drug exposure. The series is classed as functional, cell-based.
The subject of a further series is MDR. Nature of the series: Inhibitory concentration that inhibits 50% of the growth of LGM MDR human breast cell carcinoma cell line after 72 hr of drug exposure. Format: functional, cell-based.

Regarding `CSSCCC(=O)O[C@H]1C(=O)[C@]2(C)C(O)C[C@H]3OC[C@@]3(OC(C)=O)C2[C@H](OC(=O)c2ccccc2)[C@]2(O)C[C@H](OC(=O)[C@H](O)[C@H](C=C(C)C)NC(=O)OC(C)(C)C)C(C)=C1C2(C)C` (stereo partly specified), the 50% inhibitory concentration (IC50) was found to be 1000 pM in the series on MCF7 [1] and 800 pM in the series with A549 [2].

For `COc1ccc(OC)c(C(=O)O[C@H]2C3[C@](C)(C(=O)[C@H](OC(=O)CCOCCOCCOCCOCCOCCOCCOCCOCCOCCOCCSSC)C4=C(C)[C@@H](OC(=O)[C@H](O)[C@H](C=C(C)C)NC(=O)OC(C)(C)C)C[C@]2(O)C4(C)C)C(O)C[C@H]2OC[C@@]32OC(C)=O)c1` (stereo partly specified), the IC50 with MCF7 [3] is 580 pM; in the series on A549 [4], 1100 pM. In addition, the solubility is 97 µg/mL (≈ 68.3 µM) in series [5], 127 µg/mL (≈ 89.4 µM) in [6] and 110 µg/mL (≈ 77.4 µM) in series [7].

For the compound `COc1ccc(OC)c(C(=O)O[C@H]2C3[C@](C)(C(=O)[C@H](O)C4=C(C)[C@@H](OC(=O)[C@H](O)[C@H](C=C(C)C)NC(=O)OC(C)(C)C)C[C@]2(O)C4(C)C)C(OC(=O)CCSSC)C[C@H]2OC[C@@]32OC(C)=O)c1` (stereo partly specified), the figures for the IC50 with MCF7 [1] and in the series on A549 [2] were 70 pM and 130 pM, respectively. Besides, the solubility in series [5] turned out to be 10 µg/mL (≈ 10.2 µM); in series [6], 2 µg/mL (≈ 2.04 µM); in series [7], 4 µg/mL (≈ 4.08 µM).

Turning to `COc1ccc(OC)c(C(=O)O[C@H]2C3[C@](C)(C(=O)[C@H](OC(=O)N4CCN(CCSSC)CC4)C4=C(C)[C@@H](OC(=O)[C@H](O)[C@H](C=C(C)C)NC(=O)OC(C)(C)C)C[C@]2(O)C4(C)C)C(O)C[C@H]2OC[C@@]32OC(C)=O)c1` (stereo partly specified), the half-inhibitory concentration (IC50) turned out to be 39 pM in the series on MCF7 [1] and 300 pM with A549 [2]. Also, the solubility in series [5] turned out to be 26 µg/mL (≈ 24.4 µM); in [6], 32 µg/mL (≈ 30.1 µM); in series [7] it was 26 µg/mL (≈ 24.4 µM).

For `COc1ccc(OC)c(C(=O)O[C@H]2C3[C@](C)(C(=O)[C@H](O)C4=C(C)[C@@H](OC(=O)[C@H](O)[C@H](C=C(C)C)NC(=O)OC(C)(C)C)C[C@]2(O)C4(C)C)C(OC(=O)CCOCCOCCOCCOCCSSC)C[C@H]2OC[C@@]32OC(C)=O)c1` (stereo partly specified), the IC50 with MCF7 [3] was found to be 320 pM; with A549 [4], 1000 pM. In addition, the solubility in series [5] was found to be 11 µg/mL (≈ 9.51 µM); in series [8], 17 µg/mL (≈ 14.7 µM); in series [6], 13 µg/mL (≈ 11.2 µM).

Take `CSSCCN1CCN(C(=O)O[C@H]2C(=O)[C@]3(C)C(O)C[C@H]4OC[C@@]4(OC(C)=O)C3[C@H](OC(=O)c3ccccc3)[C@]3(O)C[C@H](OC(=O)[C@H](O)[C@H](C=C(C)C)NC(=O)OC(C)(C)C)C(C)=C2C3(C)C)CC1` (stereo partly specified): the half-maximal inhibitory concentration (IC50) in the series on MCF7 [1] was found to be 1000 pM; in the series on A549 [2], 1100 pM.

Take `COc1ccc(OC)c(C(=O)O[C@H]2C3[C@](C)(C(=O)[C@H](OC(=O)CCOCCOCCOCCOCCSSC)C4=C(C)[C@@H](OC(=O)[C@H](O)[C@H](C=C(C)C)NC(=O)OC(C)(C)C)C[C@]2(O)C4(C)C)C(O)C[C@H]2OC[C@@]32OC(C)=O)c1` (stereo partly specified): the IC50 stood at 19000 pM in the series on NCI/ADR-RES; 450 pM in [9]; 60 pM in the series on MCF7 [1]; 500 pM in the series with MCF7 [10]; 290 pM in the series with A549 [2]; 900 pM in series [11]. In addition, the IC50 with Breast carcinoma cell was 1600 pM; in the series with MDR it was 18000 pM. Further, the results for the solubility in series [12], in [6] and in series [7] were 79 µg/mL (≈ 68.3 µM), 55 µg/mL (≈ 47.6 µM) and 82 µg/mL (≈ 70.9 µM), respectively.

In the case of `COc1ccc(OC)c(C(=O)O[C@H]2C3[C@](C)(C(=O)[C@H](OC(=O)CCSSC)C4=C(C)[C@@H](OC(=O)[C@H](O)[C@H](C=C(C)C)NC(=O)OC(C)(C)C)C[C@]2(O)C4(C)C)C(O)C[C@H]2OC[C@@]32OC(C)=O)c1` (stereo partly specified), the half-maximal inhibitory concentration (IC50) in the series on NCI/ADR-RES came out at 15000 pM; in [9] it was 530 pM; in the series on MCF7 [1] it was 50 pM; in the series with MCF7 [10] it was 400 pM; in the series on A549 [2] it was 90 pM; in series [11], 650 pM. The IC50 with Breast carcinoma cell was 1000 pM; in the series on MDR, 4000 pM. The solubility came out at 8 µg/mL (≈ 8.16 µM) in [12], 10 µg/mL (≈ 10.2 µM) in series [6] and 14 µg/mL (≈ 14.3 µM) in series [7].

In general, IC50 refers to the concentration at which inhibition is half-maximal.
